Laboratory results: ChEMBL document CHEMBL3124928, “Synthesis, antileishmanial activity and docking study of N'-substitutedbenzylidene-2-(6,7-dihydrothieno[3,2-c]pyridin-5(4H)-yl)acetohydrazides” (Bioorg Med Chem Lett, 2014)
In brackets after ≈: the same amount, converted by molar mass. Activity calls are given as the source filed them. The calls are words filed in the database; no cut-off is given here.

What follows are compounds tested on Staphylococcus aureus (assay: Antibacterial activity against Staphylococcus aureus NCIM 2901 up to 300 ug/ml by standard agar method). Details: not given.
Assay type: functional, organism-based

SMILES	Activity
O=C(CN1CCc2sccc2C1)N/N=C/c1ccc(O)c(O)c1	inactive

The compounds below were run on Staphylococcus aureus (assay: Antibacterial activity against Staphylococcus aureus NCIM 2901 by standard agar method). Details: not given.
Assay type: functional
Outline: (§1)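 MIC determined by standard agar method, with dimethyl sulfoxide as solvent control.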

SMILES	MIC [µg/mL]
O=C(CN1CCc2sccc2C1)N/N=C/c1c(Cl)cccc1Cl	250 (≈ 679 µM)
COc1cccc(N)c1/C=N/NC(=O)CN1CCc2sccc2C1	275 (≈ 798 µM)
COc1ccc(/C=N/NC(=O)CN2CCc3sccc3C2)cc1OC	150 (≈ 417 µM)
O=C(CN1CCc2sccc2C1)N/N=C/c1ccccc1Cl	100 (≈ 300 µM)
O=C(CN1CCc2sccc2C1)N/N=C/c1ccc(Cl)cc1	50 (≈ 150 µM)
N#Cc1ccc(/C=N/NC(=O)CN2CCc3sccc3C2)cc1	250 (≈ 771 µM)
COc1ccc(/C=N/NC(=O)CN2CCc3sccc3C2)c(OC)c1	75 (≈ 209 µM)
CN(C)c1ccc(/C=N/NC(=O)CN2CCc3sccc3C2)cc1	100 (≈ 292 µM)
COc1ccc(OC)c(/C=N/NC(=O)CN2CCc3sccc3C2)c1	75 (≈ 209 µM)
O=C(O)c1cn(C2CC2)c2cc(N3CCNCC3)c(F)cc2c1=O [CIPROFLOXACIN]	50 (≈ 151 µM)
CC1(C)S[C@@H]2[C@H](NC(=O)[C@H](N)c3ccccc3)C(=O)N2[C@H]1C(=O)O [AMPICILLIN]	250 (≈ 715 µM)

What follows are compounds tested on Aspergillus niger (assay: Antifungal activity against Aspergillus niger NCIM 1196 by standard agar method). Details: not given.
Assay type: functional
Outline: as §1

SMILES	MIC [µg/mL]
O=C(CN1CCc2sccc2C1)N/N=C/c1c(Cl)cccc1Cl	160 (≈ 434 µM)
OC(Cn1cncn1)(Cn1cncn1)c1ccc(F)cc1F [FLUCONAZOLE]	10 (≈ 32.7 µM)
COc1cccc(N)c1/C=N/NC(=O)CN1CCc2sccc2C1	140 (≈ 406 µM)
O=C(CN1CCc2sccc2C1)N/N=C/c1ccc(O)c(O)c1	75 (≈ 226 µM)
COc1ccc(/C=N/NC(=O)CN2CCc3sccc3C2)cc1OC	12.5 (≈ 34.8 µM)
O=C(CN1CCc2sccc2C1)N/N=C/c1ccccc1Cl	120 (≈ 359 µM)
O=C(CN1CCc2sccc2C1)N/N=C/c1ccc(Cl)cc1	100 (≈ 300 µM)
N#Cc1ccc(/C=N/NC(=O)CN2CCc3sccc3C2)cc1	140 (≈ 432 µM)
COc1ccc(/C=N/NC(=O)CN2CCc3sccc3C2)c(OC)c1	50 (≈ 139 µM)
Clc1ccc(COC(Cn2ccnc2)c2ccc(Cl)cc2Cl)c(Cl)c1 (stereo unspecified) [MICONAZOLE]	12.5 (≈ 30 µM)
CN(C)c1ccc(/C=N/NC(=O)CN2CCc3sccc3C2)cc1	100 (≈ 292 µM)
COc1ccc(OC)c(/C=N/NC(=O)CN2CCc3sccc3C2)c1	150 (≈ 417 µM)

The compounds below were run on Pseudomonas aeruginosa (assay: Antibacterial activity against Pseudomonas aeruginosa NCIM 2036 by standard agar method). Details: not given.
Assay type: functional
Outline: as §1

SMILES	MIC [µg/mL]
O=C(CN1CCc2sccc2C1)N/N=C/c1c(Cl)cccc1Cl	150 (≈ 407 µM)
O=C(CN1CCc2sccc2C1)N/N=C/c1ccc(O)c(O)c1	150 (≈ 453 µM)
COc1ccc(/C=N/NC(=O)CN2CCc3sccc3C2)cc1OC	200 (≈ 556 µM)
O=C(CN1CCc2sccc2C1)N/N=C/c1ccccc1Cl	125 (≈ 374 µM)
O=C(CN1CCc2sccc2C1)N/N=C/c1ccc(Cl)cc1	50 (≈ 150 µM)
N#Cc1ccc(/C=N/NC(=O)CN2CCc3sccc3C2)cc1	150 (≈ 462 µM)
COc1ccc(/C=N/NC(=O)CN2CCc3sccc3C2)c(OC)c1	250 (≈ 696 µM)
COc1ccc(OC)c(/C=N/NC(=O)CN2CCc3sccc3C2)c1	250 (≈ 696 µM)
CC1(C)S[C@@H]2[C@H](NC(=O)[C@H](N)c3ccccc3)C(=O)N2[C@H]1C(=O)O [AMPICILLIN]	100 (≈ 286 µM)

These compounds were tested on Bacillus subtilis (assay: Antibacterial activity against Bacillus subtilis NCIM 2063 up to 300 ug/ml by standard agar method). Details: not given.
Assay type: functional, organism-based

SMILES	Activity
COc1cccc(N)c1/C=N/NC(=O)CN1CCc2sccc2C1	inactive
O=C(CN1CCc2sccc2C1)N/N=C/c1ccc(O)c(O)c1	inactive
N#Cc1ccc(/C=N/NC(=O)CN2CCc3sccc3C2)cc1	inactive
CN(C)c1ccc(/C=N/NC(=O)CN2CCc3sccc3C2)cc1	inactive

The compounds below were run on HeLa (assay: Cytotoxicity against human HeLa cells up to 300 ug/ml after 72 hrs by MTT assay). Details: not given.
Assay type: cell-based

SMILES	Activity
O=C(CN1CCc2sccc2C1)N/N=C/c1c(Cl)cccc1Cl	Non-toxic
COc1cccc(N)c1/C=N/NC(=O)CN1CCc2sccc2C1	Non-toxic
O=C(CN1CCc2sccc2C1)N/N=C/c1ccc(O)c(O)c1	Non-toxic
COc1ccc(/C=N/NC(=O)CN2CCc3sccc3C2)cc1OC	Non-toxic
O=C(CN1CCc2sccc2C1)N/N=C/c1ccccc1Cl	Non-toxic
O=C(CN1CCc2sccc2C1)N/N=C/c1ccc(Cl)cc1	Non-toxic
N#Cc1ccc(/C=N/NC(=O)CN2CCc3sccc3C2)cc1	Non-toxic
COc1ccc(/C=N/NC(=O)CN2CCc3sccc3C2)c(OC)c1	Non-toxic
CN(C)c1ccc(/C=N/NC(=O)CN2CCc3sccc3C2)cc1	Non-toxic
COc1ccc(OC)c(/C=N/NC(=O)CN2CCc3sccc3C2)c1	Non-toxic

These compounds were tested on Candida albicans (assay: Antifungal activity against Candida albicans NCIM 3471 by standard agar method). Details: not given.
Assay type: functional
Outline: as §1

SMILES	MIC [µg/mL]
O=C(CN1CCc2sccc2C1)N/N=C/c1c(Cl)cccc1Cl	80 (≈ 217 µM)
OC(Cn1cncn1)(Cn1cncn1)c1ccc(F)cc1F [FLUCONAZOLE]	5 (≈ 16.3 µM)
COc1cccc(N)c1/C=N/NC(=O)CN1CCc2sccc2C1	60 (≈ 174 µM)
O=C(CN1CCc2sccc2C1)N/N=C/c1ccc(O)c(O)c1	75 (≈ 226 µM)
COc1ccc(/C=N/NC(=O)CN2CCc3sccc3C2)cc1OC	37.5 (≈ 104 µM)
O=C(CN1CCc2sccc2C1)N/N=C/c1ccccc1Cl	60 (≈ 180 µM)
O=C(CN1CCc2sccc2C1)N/N=C/c1ccc(Cl)cc1	100 (≈ 300 µM)
N#Cc1ccc(/C=N/NC(=O)CN2CCc3sccc3C2)cc1	80 (≈ 247 µM)
COc1ccc(/C=N/NC(=O)CN2CCc3sccc3C2)c(OC)c1	25 (≈ 69.6 µM)
Clc1ccc(COC(Cn2ccnc2)c2ccc(Cl)cc2Cl)c(Cl)c1 (stereo unspecified) [MICONAZOLE]	25 (≈ 60.1 µM)
CN(C)c1ccc(/C=N/NC(=O)CN2CCc3sccc3C2)cc1	40 (≈ 117 µM)
COc1ccc(OC)c(/C=N/NC(=O)CN2CCc3sccc3C2)c1	25 (≈ 69.6 µM)

What follows are compounds tested on Pseudomonas aeruginosa (assay: Antibacterial activity against Pseudomonas aeruginosa NCIM 2036 up to 300 ug/ml by standard agar method). Details: not given.
Assay type: functional, organism-based

SMILES	Activity
COc1cccc(N)c1/C=N/NC(=O)CN1CCc2sccc2C1	inactive
CN(C)c1ccc(/C=N/NC(=O)CN2CCc3sccc3C2)cc1	inactive

What follows are compounds tested on Leishmania donovani (assay: Antileishmanial activity against Leishmania donovani NHOM/IN/80/DD8 promastigotes assessed as decrease in parasite growth after 72 hrs by MTT assay). Details: NHOM/IN/80/DD8, 72 h.
Assay type: functional, organism-based
Outline: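 Cultured promastigotes were used, and viability was read by a modified MTT assay, with formazan yield taken as proportional to metabolically active cells. IC50 is the concentration cutting cell growth by 50%, found by graphic interpolation.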

SMILES	IC50 [µM]
O=C(CN1CCc2sccc2C1)N/N=C/c1c(Cl)cccc1Cl	645
COc1cccc(N)c1/C=N/NC(=O)CN1CCc2sccc2C1	722
O=C(CN1CCc2sccc2C1)N/N=C/c1ccc(O)c(O)c1	672
COc1ccc(/C=N/NC(=O)CN2CCc3sccc3C2)cc1OC	619
O=C(CN1CCc2sccc2C1)N/N=C/c1ccccc1Cl	296
O=C(CN1CCc2sccc2C1)N/N=C/c1ccc(Cl)cc1	738
N#Cc1ccc(/C=N/NC(=O)CN2CCc3sccc3C2)cc1	694
COc1ccc(/C=N/NC(=O)CN2CCc3sccc3C2)c(OC)c1	737
CN(C)c1ccc(/C=N/NC(=O)CN2CCc3sccc3C2)cc1	274
N=C(N)c1ccc(OCCCCCOc2ccc(C(=N)N)cc2)cc1 [PENTAMIDINE]	16.1
COc1ccc(OC)c(/C=N/NC(=O)CN2CCc3sccc3C2)c1	689

What follows are compounds tested on Bacillus subtilis (assay: Antibacterial activity against Bacillus subtilis NCIM 2063 by standard agar method). Details: not given.
Assay type: functional
Outline: as §1

SMILES	MIC [µg/mL]
O=C(CN1CCc2sccc2C1)N/N=C/c1c(Cl)cccc1Cl	250 (≈ 679 µM)
COc1ccc(/C=N/NC(=O)CN2CCc3sccc3C2)cc1OC	150 (≈ 417 µM)
O=C(CN1CCc2sccc2C1)N/N=C/c1ccccc1Cl	100 (≈ 300 µM)
O=C(CN1CCc2sccc2C1)N/N=C/c1ccc(Cl)cc1	100 (≈ 300 µM)
COc1ccc(/C=N/NC(=O)CN2CCc3sccc3C2)c(OC)c1	100 (≈ 278 µM)
COc1ccc(OC)c(/C=N/NC(=O)CN2CCc3sccc3C2)c1	100 (≈ 278 µM)
CC1(C)S[C@@H]2[C@H](NC(=O)[C@H](N)c3ccccc3)C(=O)N2[C@H]1C(=O)O [AMPICILLIN]	250 (≈ 715 µM)

Each compound was assayed on Escherichia coli (assay: Antibacterial activity against Escherichia coli NCIM 2256 by standard agar method). Details: not given.
Assay type: functional
Outline: as §1

SMILES	MIC [µg/mL]
O=C(CN1CCc2sccc2C1)N/N=C/c1c(Cl)cccc1Cl	50 (≈ 136 µM)
COc1cccc(N)c1/C=N/NC(=O)CN1CCc2sccc2C1	175 (≈ 508 µM)
O=C(CN1CCc2sccc2C1)N/N=C/c1ccc(O)c(O)c1	50 (≈ 151 µM)
COc1ccc(/C=N/NC(=O)CN2CCc3sccc3C2)cc1OC	150 (≈ 417 µM)
O=C(CN1CCc2sccc2C1)N/N=C/c1ccccc1Cl	25 (≈ 74.9 µM)
O=C(CN1CCc2sccc2C1)N/N=C/c1ccc(Cl)cc1	25 (≈ 74.9 µM)
N#Cc1ccc(/C=N/NC(=O)CN2CCc3sccc3C2)cc1	100 (≈ 308 µM)
COc1ccc(/C=N/NC(=O)CN2CCc3sccc3C2)c(OC)c1	125 (≈ 348 µM)
CN(C)c1ccc(/C=N/NC(=O)CN2CCc3sccc3C2)cc1	50 (≈ 146 µM)
COc1ccc(OC)c(/C=N/NC(=O)CN2CCc3sccc3C2)c1	125 (≈ 348 µM)
O=C(O)c1cn(C2CC2)c2cc(N3CCNCC3)c(F)cc2c1=O [CIPROFLOXACIN]	25 (≈ 75.4 µM)
CC1(C)S[C@@H]2[C@H](NC(=O)[C@H](N)c3ccccc3)C(=O)N2[C@H]1C(=O)O [AMPICILLIN]	100 (≈ 286 µM)
